# Source: ChEMBL document CHEMBL1146375, “Synthetic studies on novel benzimidazolopeptides with antimicrobial, cytotoxic and anthelmintic potential” (2007)
# Test system: Staphylococcus aureus
# Assay: Antibacterial activity against Staphylococcus aureus NCIM 2079 after 18 hrs by tube dilution method
# Assay type: functional
# Details: NCIM 2079, 18 h
# Outline: (§1)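 Tube dilution MIC. Stock diluted in sterile broth to seven concentrations from 200 to 3.1 […]. Each tube inoculated with one loopful of test bacterium and incubated 18 h at 37 °C. MIC read from presence or absence of growth.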
row,SMILES,MIC [µg/mL]
1,CC(C)[C@H](NC(=O)c1cc(-c2nc3ccc([N+](=O)[O-])cc3[nH]2)ccc1O)C(=O)N[C@@H](Cc1ccccc1)C(=O)N[C@@H](Cc1cnc[nH]1)C(=O)O,12.5

# Test system: Escherichia coli
# Assay: Antibacterial activity against Escherichia coli NCIM 2065 after 18 hrs by disc diffusion method
# Assay type: functional
# Details: not given
# Outline: (§2)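 Modified Kirby-Bauer disc diffusion. Plates inoculated with spore suspension (about 6 × 10⁴ spores mL^-1). Sterile 6 mm paper discs carried test samples at 10 mg mL^-1; ciprofloxacin disc as reference, DMF disc as negative control. Plates held 18 h at 37 °C. Inhibition zone diameters (mm) averaged over triplicate sets.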
row,SMILES,inhibition zone (IZ) [mm]
1,CC(C)[C@H](NC(=O)c1cc(-c2nc3ccc([N+](=O)[O-])cc3[nH]2)ccc1O)C(=O)N[C@@H](Cc1ccccc1)C(=O)N[C@@H](Cc1cnc[nH]1)C(=O)O,16

# Test system: Escherichia coli
# Assay: Antibacterial activity against Escherichia coli NCIM 2065 after 18 hrs by tube dilution method
# Assay type: functional
# Details: NCIM 2065, 18 h
row,SMILES,MIC [µg/mL]
1,CC(C)[C@H](NC(=O)c1cc(-c2nc3ccc([N+](=O)[O-])cc3[nH]2)ccc1O)C(=O)N[C@@H](Cc1ccccc1)C(=O)N[C@@H](Cc1cnc[nH]1)C(=O)O,12.5

# Test system: Staphylococcus aureus
# Assay: Antibacterial activity against Staphylococcus aureus NCIM 2079 after 18 hrs by disc diffusion method
# Assay type: functional
# Details: not given
# Outline: as §2
row,SMILES,inhibition zone (IZ) [mm]
1,CC(C)[C@H](NC(=O)c1cc(-c2nc3ccc([N+](=O)[O-])cc3[nH]2)ccc1O)C(=O)N[C@@H](Cc1ccccc1)C(=O)N[C@@H](Cc1cnc[nH]1)C(=O)O,11

# Test system: Pontoscolex corethrurus
# Assay: Anthelmintic activity against Pontoscolex corethrurus ICARBC 408 assessed as mean death time
# Assay type: functional
# Details: not given
# Outline: (§3)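 Earthworms exposed to test suspensions at 2 mg mL−1, prepared by triturating compound with Tween 80 (0.5%) and distilled water, stirring 30 min, then diluting to 0.2% w/v. Mebendazole suspension was made the same way. Death was confirmed by moving worms into 50 °C warm water and looking for movement. Mean death time (min) taken from triplicate sets.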
row,SMILES,Time [min]
1,CC(C)[C@H](NC(=O)c1cc(-c2nc3ccc([N+](=O)[O-])cc3[nH]2)ccc1O)C(=O)N[C@@H](Cc1ccccc1)C(=O)N[C@@H](Cc1cnc[nH]1)C(=O)O,22.79

# Test system: not listed separately
# Assay: Growth inhibition of DLA cells at 250 ug/mL after 3 hrs
# Assay type: functional
# Details: Mus musculus
# Outline: (§4)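 DLA and EAC cells passaged intraperitoneally in albino mice, harvested after 15–20 days and adjusted to 1 × 10⁶ cells/mL. Dilutions in Dulbecco's medium (500–31.25, some down to 3.91 µg/mL; 5-FU reference) mixed 1:1 with cells and held 3 h at 37 °C. Trypan blue exclusion gave % growth inhibition; CTC50 by graphical extrapolation.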
row,SMILES,inhibition at 250 µg/mL [%]
1,CC(C)[C@H](NC(=O)c1cc(-c2nc3ccc([N+](=O)[O-])cc3[nH]2)ccc1O)C(=O)N[C@@H](Cc1ccccc1)C(=O)N[C@@H](Cc1cnc[nH]1)C(=O)O,28.9

# Test system: not listed separately
# Assay: Growth inhibition of DLA cells after 3 hrs
# Assay type: functional
# Details: Mus musculus
# Outline: as §4
row,SMILES,CC50 [µM]
1,CC(C)[C@H](NC(=O)c1cc(-c2nc3ccc([N+](=O)[O-])cc3[nH]2)ccc1O)C(=O)N[C@@H](Cc1ccccc1)C(=O)N[C@@H](Cc1cnc[nH]1)C(=O)O,> 718

# Test system: Eudrilus
# Assay: Anthelmintic activity against Eudrilus sp. assessed as mean death time
# Assay type: functional
# Details: not given
# Outline: as §3
row,SMILES,Time [min]
1,CC(C)[C@H](NC(=O)c1cc(-c2nc3ccc([N+](=O)[O-])cc3[nH]2)ccc1O)C(=O)N[C@@H](Cc1ccccc1)C(=O)N[C@@H](Cc1cnc[nH]1)C(=O)O,21.72

# Test system: Pseudomonas aeruginosa
# Assay: Antibacterial activity against Pseudomonas aeruginosa NCIM 2034 after 18 hrs by tube dilution method
# Assay type: functional
# Details: NCIM 2034, 18 h
# Outline: as §1
row,SMILES,MIC [µg/mL]
1,CC(C)[C@H](NC(=O)c1cc(-c2nc3ccc([N+](=O)[O-])cc3[nH]2)ccc1O)C(=O)N[C@@H](Cc1ccccc1)C(=O)N[C@@H](Cc1cnc[nH]1)C(=O)O,12.5

# Test system: not listed separately
# Assay: Anthelmintic activity against Megascoplex konkanensis ICARBC 211 assessed as mean death time
# Assay type: functional
# Details: not given
# Outline: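 Earthworms exposed to test suspensions at 2 mg mL^-1 (0.2% w/v), made by triturating compound with Tween 80 (0.5%) and distilled water, then mechanically stirred 30 min. Mebendazole suspension prepared alike as reference. Paralysis and death times recorded; death confirmed by no movement in 50 °C water. Means from triplicate sets.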
row,SMILES,TIME [h]
1,CC(C)[C@H](NC(=O)c1cc(-c2nc3ccc([N+](=O)[O-])cc3[nH]2)ccc1O)C(=O)N[C@@H](Cc1ccccc1)C(=O)N[C@@H](Cc1cnc[nH]1)C(=O)O,0.326

# Test system: not listed separately
# Assay: Growth inhibition of DLA cells at 500 ug/mL after 3 hrs
# Assay type: functional
# Details: Mus musculus
# Outline: as §4
row,SMILES,inhibition at 500 µg/mL [%]
1,CC(C)[C@H](NC(=O)c1cc(-c2nc3ccc([N+](=O)[O-])cc3[nH]2)ccc1O)C(=O)N[C@@H](Cc1ccccc1)C(=O)N[C@@H](Cc1cnc[nH]1)C(=O)O,42.1

# Test system: Microsporum audouinii
# Assay: Antifungal activity against Microsporum audouinii MUCC 545 after 48 hrs by disc diffusion method
# Assay type: functional
# Details: not given
# Outline: (§5)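 Agar well diffusion on plates inoculated with spore suspension in normal saline from cultures on Sabouraud's broth. Wells punched and loaded with test samples or griseofulvin at 10 mg mL^-1, with DMSO as negative control. Incubated 48 h at 37 °C.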
row,SMILES,inhibition zone (IZ) [mm]
1,CC(C)[C@H](NC(=O)c1cc(-c2nc3ccc([N+](=O)[O-])cc3[nH]2)ccc1O)C(=O)N[C@@H](Cc1ccccc1)C(=O)N[C@@H](Cc1cnc[nH]1)C(=O)O,12

# Test system: not listed separately
# Assay: Growth inhibition of DLA cells at 31.25 ug/mL after 3 hrs
# Assay type: functional
# Details: Mus musculus
# Outline: as §4
row,SMILES,inhibition at 31.25 µg/mL [%]
1,CC(C)[C@H](NC(=O)c1cc(-c2nc3ccc([N+](=O)[O-])cc3[nH]2)ccc1O)C(=O)N[C@@H](Cc1ccccc1)C(=O)N[C@@H](Cc1cnc[nH]1)C(=O)O,10.5

# Test system: Aspergillus niger
# Assay: Antifungal activity against Aspergillus niger MUCC 177 after 48 hrs by disc diffusion method
# Assay type: functional
# Details: not given
# Outline: as §5
row,SMILES,inhibition zone (IZ) [mm]
1,CC(C)[C@H](NC(=O)c1cc(-c2nc3ccc([N+](=O)[O-])cc3[nH]2)ccc1O)C(=O)N[C@@H](Cc1ccccc1)C(=O)N[C@@H](Cc1cnc[nH]1)C(=O)O,19

# Test system: not listed separately
# Assay: Growth inhibition of EAC cells at 125 ug/mL after 3 hrs
# Assay type: functional
# Details: Mus musculus, Ehrlich
# Outline: as §4
row,SMILES,inhibition at 125 µg/mL [%]
1,CC(C)[C@H](NC(=O)c1cc(-c2nc3ccc([N+](=O)[O-])cc3[nH]2)ccc1O)C(=O)N[C@@H](Cc1ccccc1)C(=O)N[C@@H](Cc1cnc[nH]1)C(=O)O,7.14

# Test system: not listed separately
# Assay: Growth inhibition of EAC cells at 31.25 ug/mL after 3 hrs
# Assay type: functional
# Details: Mus musculus, Ehrlich
# Outline: as §4
row,SMILES,inhibition at 31.25 µg/mL [%]
1,CC(C)[C@H](NC(=O)c1cc(-c2nc3ccc([N+](=O)[O-])cc3[nH]2)ccc1O)C(=O)N[C@@H](Cc1ccccc1)C(=O)N[C@@H](Cc1cnc[nH]1)C(=O)O,3.57

# Test system: Bacillus subtilis
# Assay: Antibacterial activity against Bacillus subtilis NCIM 2063 after 18 hrs by tube dilution method
# Assay type: functional
# Details: NCIM 2063, 18 h
# Outline: as §1
row,SMILES,MIC [µg/mL]
1,CC(C)[C@H](NC(=O)c1cc(-c2nc3ccc([N+](=O)[O-])cc3[nH]2)ccc1O)C(=O)N[C@@H](Cc1ccccc1)C(=O)N[C@@H](Cc1cnc[nH]1)C(=O)O,6
